Laboratory results taken from ChEMBL document CHEMBL1275591, “Cellular pharmacodynamics of the novel biaryloxazolidinone radezolid: studies with infected phagocytic and nonphagocytic cells, using Staphylococcus aureus, Staphylococcus epidermidis, Listeria monocytogenes, and Legionella pneumophila” (Antimicrob Agents Chemother, 2010).
≈ marks a conversion by molar mass, not a printed value.

Tests used:
[1] = system: Staphylococcus aureus; experiment: Antimicrobial activity against linezolid-susceptible Staphylococcus aureus ATCC 25923 infected in THP1 cells assessed as log reduction in bacterial count after 24 hrs; assay type: functional, THP-1
In short: (§1)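 Bacteria were phagocytosed by human THP-1 macrophage-like cells, then exposed to a range of drug concentrations for a fixed time: 24 h for S. aureus, S. epidermidis and L. monocytogenes, 48 h for L. pneumophila. Change in CFU versus the initial inoculum was fitted with a sigmoidal curve to give Emin, Emax (relative maximal efficacy), EC50 and static concentration (Cs).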

[2] = system: Staphylococcus aureus; experiment: Bacteriostatic activity against Staphylococcus aureus infected in THP1 cells after 24 hrs; assay type: functional, THP-1; in short: as §1
[3] = system: Staphylococcus aureus; experiment: Bacteriostatic activity against linezolid-susceptible Staphylococcus aureus ATCC 25923 infected in THP1 cells after 24 hrs; assay type: functional, THP-1
In short: (§2)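 Human THP-1 myelomonocytic (macrophage-like) cells infected with S. aureus, then exposed 24 h to a range of antibiotic concentrations. CFU change was measured against the initial inoculum. A sigmoidal dose-response curve was fitted to give Emin, Emax and EC50, and the apparent static concentration (Cs) was taken from the fit.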

[4] = system: Staphylococcus aureus; experiment: Antimicrobial activity against linezolid resistant methicillin-susceptible Staphylococcus aureus SA040L after 24 hrs; assay type: functional
[5] = system: Staphylococcus aureus; experiment: Antimicrobial activity against linezolid-susceptible Staphylococcus aureus ATCC 33591 infected in THP1 cells assessed as log reduction in bacterial count after 24 hrs; assay type: functional, THP-1; in short: as §1
[6] = system: Staphylococcus aureus; experiment: Antimicrobial activity against Staphylococcus aureus infected in THP1 cells after 24 hrs; assay type: functional, organism-based; conditions: THP-1, 24 h; in short: as §1
[7] = system: Staphylococcus aureus; experiment: Bacteriostatic activity against linezolid-susceptible Staphylococcus aureus SA238 infected in THP1 cells at pH 7.4 after 24 hrs; assay type: functional, THP-1
[8] = system: Staphylococcus aureus; experiment: Bacteriostatic activity against linezolid-susceptible Staphylococcus aureus ATCC 33591 infected in THP1 cells after 24 hrs; assay type: functional, THP-1; in short: as §2
[9] = system: Staphylococcus aureus; experiment: Antimicrobial activity against Linezolid resistant hospital acquired methicillin-resistant Staphylococcus aureus SA238L after 24 hrs; assay type: functional
[10] = system: Staphylococcus epidermidis; experiment: Antimicrobial activity against Staphylococcus epidermidis SA362 after 24 hrs; assay type: functional; conditions: SA362, 24 h
[11] = system: Staphylococcus aureus; experiment: Antimicrobial activity against linezolid-susceptible Staphylococcus aureus SA238 after 24 hrs; assay type: functional, organism-based; conditions: SA238, 24 h
[12] = system: Staphylococcus aureus; experiment: Bacteriostatic activity against linezolid-susceptible Staphylococcus aureus SA238 infected in THP1 cells at pH 5.5 after 24 hrs; assay type: functional, THP-1
[13] = system: Staphylococcus epidermidis; experiment: Bacteriostatic activity against Staphylococcus epidermidis infected in THP1 cells after 24 hrs; assay type: functional, THP-1; in short: as §1
[14] = system: Staphylococcus aureus; experiment: Bacteriostatic activity against linezolid-resistant Staphylococcus aureus SA040L infected in THP1 cells after 24 hrs; assay type: functional, THP-1; in short: as §2
[15] = system: Staphylococcus aureus; experiment: Bacteriostatic activity against linezolid-susceptible Staphylococcus aureus SA238 infected in THP1 cells after 24 hrs; assay type: functional, THP-1; in short: as §2
[16] = system: Listeria monocytogenes; experiment: Bacteriostatic activity against Listeria monocytogenes EGD infected in THP1 cells after 24 hrs; assay type: functional, THP-1; in short: as §1
[17] = system: Staphylococcus aureus; experiment: Antimicrobial activity against linezolid-susceptible Staphylococcus aureus NRS18 infected in THP1 cells after 24 hrs; assay type: functional, organism-based; conditions: NRS18, THP-1, 24 h; in short: as §1
[18] = system: Staphylococcus aureus; experiment: Antimicrobial activity against linezolid-resistant Staphylococcus aureus SA238L infected in THP1 cells after 24 hrs; assay type: functional, organism-based; conditions: THP-1, 24 h; in short: as §1
[19] = system: Staphylococcus aureus; experiment: Antimicrobial activity against linezolid-susceptible Staphylococcus aureus SA238 infected in THP1 cells at pH 7.4 after 24 hrs; assay type: functional, organism-based; conditions: SA238, THP-1, 24 h
[20] = system: Staphylococcus aureus; experiment: Antimicrobial activity against hospital acquired methicillin-resistant, vancomycin resistant Staphylococcus aureus VRS2 after 24 hrs; assay type: functional; conditions: VRS2, 24 h
[21] = system: Listeria monocytogenes; experiment: Antimicrobial activity against Listeria monocytogenes EGD after 24 hrs; assay type: functional
[22] = system: Staphylococcus aureus; experiment: Antimicrobial activity against linezolid-susceptible Staphylococcus aureus SA040 infected in THP1 cells assessed as log reduction in bacterial count after 24 hrs; assay type: functional, THP-1; in short: as §1
[23] = system: Staphylococcus aureus; experiment: Antimicrobial activity against linezolid-susceptible Staphylococcus aureus SA238 infected in THP-1 cells at pH 5.5 after 24 hrs; assay type: functional, organism-based; conditions: SA238, THP-1, 24 h
[24] = system: Staphylococcus epidermidis; experiment: Antimicrobial activity against Staphylococcus epidermidis infected in THP1 cells after 24 hrs; assay type: functional, organism-based; conditions: THP-1, 24 h; in short: as §1
[25] = system: Staphylococcus aureus; experiment: Antimicrobial activity against linezolid-resistant Staphylococcus aureus SA238L infected in THP1 cells assessed as log reduction in bacterial count after 24 hrs; assay type: functional, THP-1; in short: as §1
[26] = system: Staphylococcus aureus; experiment: Antimicrobial activity against linezolid-susceptible Staphylococcus aureus NRS384 infected in THP1 cells assessed as log reduction in bacterial count after 24 hrs; assay type: functional, THP-1; in short: as §1
[27] = system: Staphylococcus aureus; experiment: Antimicrobial activity against linezolid-susceptible Staphylococcus aureus NRS18 infected in THP1 cells assessed as log reduction in bacterial count after 24 hrs; assay type: functional, THP-1; in short: as §1
[28] = system: Legionella pneumophila; experiment: Antimicrobial activity against Legionella pneumophila ATCC 33153 infected in THP1 cells after 48hrs; assay type: functional, organism-based; conditions: ATCC 33153, THP-1, 48 h; in short: as §1
[29] = system: Staphylococcus aureus; experiment: Antimicrobial activity against linezolid-susceptible Staphylococcus aureus SA238 infected in THP1 cells after 24 hrs; assay type: functional, organism-based; conditions: SA238, THP-1, 24 h; in short: as §1
[30] = system: Staphylococcus aureus; experiment: Bacteriostatic activity against linezolid-susceptible Staphylococcus aureus NRS384 infected in THP1 cells after 24 hrs; assay type: functional, THP-1; in short: as §2
[31] = system: Staphylococcus aureus; experiment: Antimicrobial activity against linezolid-susceptible Staphylococcus aureus SA040 infected in THP1 cells after 24 hrs; assay type: functional, organism-based; conditions: SA040, THP-1, 24 h; in short: as §1
[32] = system: Staphylococcus aureus; experiment: Antimicrobial activity against linezolid-resistant Staphylococcus aureus SA040L infected in THP1 cells after 24 hrs; assay type: functional, organism-based; conditions: THP-1, 24 h; in short: as §1
[33] = system: Staphylococcus aureus; experiment: Bacteriostatic activity against linezolid-resistant Staphylococcus aureus SA238L infected in THP1 cells after 24 hrs; assay type: functional, THP-1; in short: as §2
[34] = system: Staphylococcus aureus; experiment: Antimicrobial activity against linezolid-resistant Staphylococcus aureus SA040L infected in THP1 cells assessed as log reduction in bacterial count after 24 hrs; assay type: functional, THP-1; in short: as §1
[35] = system: Staphylococcus aureus; experiment: Bacteriostatic activity against linezolid-susceptible Staphylococcus aureus SA040 infected in THP1 cells after 24 hrs; assay type: functional, THP-1; in short: as §2
[36] = system: Staphylococcus aureus; experiment: Antimicrobial activity against hospital acquired methicillin-resistant Staphylococcus aureus ATCC 33591 after 24 hrs; assay type: functional; conditions: ATCC 33591, 24 h
[37] = system: Staphylococcus aureus; experiment: Antimicrobial activity against linezolid-susceptible Staphylococcus aureus NRS384 infected in THP1 cells after 24 hrs; assay type: functional, organism-based; conditions: NRS384, THP-1, 24 h; in short: as §1
[38] = system: Staphylococcus aureus; experiment: Bacteriostatic activity against linezolid-susceptible Staphylococcus aureus NRS18 infected in THP1 cells after 24 hrs; assay type: functional, THP-1; in short: as §2
[39] = system: Staphylococcus aureus; experiment: Antimicrobial activity against linezolid-susceptible Staphylococcus aureus ATCC 33591 infected in THP1 cells after 24 hrs; assay type: functional, organism-based; conditions: ATCC 33591, THP-1, 24 h; in short: as §1
[40] = system: Legionella pneumophila; experiment: Antimicrobial activity against Legionella pneumophila ATCC 33153 after 48 hrs; assay type: functional; conditions: ATCC 33153, 48 h
[41] = system: Staphylococcus aureus; experiment: Antimicrobial activity against linezolid-susceptible Staphylococcus aureus SA238 infected in THP1 cells assessed as log reduction in bacterial count after 24 hrs; assay type: functional, THP-1; in short: as §1
[42] = system: Listeria monocytogenes; experiment: Antimicrobial activity against Listeria monocytogenes infected in THP1 cells after 24 hrs; assay type: functional, organism-based; conditions: THP-1, 24 h; in short: as §1
[43] = system: Staphylococcus aureus; experiment: Antimicrobial activity against hospital acquired methicillin-resistant, vancomycin resistant Staphylococcus aureus VRS1 after 24 hrs; assay type: functional; conditions: VRS1, 24 h
[44] = system: Legionella pneumophila; experiment: Bacteriostatic activity against Legionella pneumophila ATCC 33153 infected in THP1 cells after 48hrs; assay type: functional, THP-1; in short: as §1
[45] = system: Staphylococcus aureus; experiment: Bacteriostatic activity against linezolid-susceptible Staphylococcus aureus SA238 after 24 hrs; assay type: functional
In short: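 Extracellular concentration-response in Mueller-Hinton broth over 24 h. Change in CFU was fitted to a sigmoidal function, and the apparent static concentration (Cs) was derived from the fit.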

[46] = system: Staphylococcus aureus; experiment: Antimicrobial activity against linezolid-susceptible Staphylococcus aureus ATCC 25923 infected in THP1 cells after 24 hrs; assay type: functional, organism-based; conditions: ATCC 25923, THP-1, 24 h; in short: as §1

CC(=O)NC[C@H]1CN(c2ccc(N3CCOCC3)c(F)c2)C(=O)O1 [LINEZOLID]
log10cfu [1]: -0.37
Activity [2]: 4.27 mg/L
Activity [3]: 4.27 mg/L
MIC [4]: 16 µg/mL (≈ 47.4 µM)
log10cfu [5]: -0.39
EC50 [6]: 0.63 µg/mL (≈ 1.87 µM)
Activity [7]: 2.26 mg/L
Activity [8]: 2.95 mg/L
MIC [9]: 16 µg/mL (≈ 47.4 µM)
MIC [10]: 1 µg/mL (≈ 2.96 µM)
EC50 [11]: 0.7 µg/mL (≈ 2.07 µM)
Activity [12]: 1.09 mg/L
Activity [13]: 0.49 mg/L
Activity [14]: 10.15 mg/L
Activity [15]: 4.55 mg/L
Activity [16]: 5.47 mg/L
EC50 [17]: 0.84 µg/mL (≈ 2.49 µM)
EC50 [18]: 0.29 µg/mL (≈ 0.86 µM)
EC50 [19]: 0.35 µg/mL (≈ 1.04 µM)
MIC [20]: 1 µg/mL (≈ 2.96 µM)
MIC [21]: 1 µg/mL (≈ 2.96 µM)
log10cfu [22]: -0.91
EC50 [23]: 0.18 µg/mL (≈ 0.534 µM)
EC50 [24]: 2.99 µg/mL (≈ 8.86 µM)
log10cfu [25]: 0.27
log10cfu [26]: -0.41
log10cfu [27]: -0.69
EC50 [28]: 8.45 µg/mL (≈ 25 µM)
EC50 [29]: 0.7 µg/mL (≈ 2.07 µM)
Activity [30]: 2.3 mg/L
EC50 [31]: 0.63 µg/mL (≈ 1.87 µM)
EC50 [32]: 2.78 µg/mL (≈ 8.24 µM)
Activity [33]: >100 mg/L
log10cfu [34]: -0.69
Activity [35]: 1.59 mg/L
MIC [36]: 1 µg/mL (≈ 2.96 µM)
EC50 [37]: 0.4 µg/mL (≈ 1.19 µM)
Activity [38]: 2.77 mg/L
EC50 [39]: 0.47 µg/mL (≈ 1.39 µM)
MIC [40]: 4 µg/mL (≈ 11.9 µM)
log10cfu [41]: -0.42
EC50 [42]: 0.62 µg/mL (≈ 1.84 µM)
MIC [43]: 1 µg/mL (≈ 2.96 µM)
Activity [44]: 5.14 mg/L
Activity [45]: 4.55 mg/L
EC50 [46]: 0.63 µg/mL (≈ 1.87 µM)
